Activity calls are given as the source filed them. The rule behind the calls is not given here.

Assay [1] concerns the target T1, Oxysterols receptor LXR-beta (Homo sapiens) (UniProt P55055).
T1 sequence (whole entry): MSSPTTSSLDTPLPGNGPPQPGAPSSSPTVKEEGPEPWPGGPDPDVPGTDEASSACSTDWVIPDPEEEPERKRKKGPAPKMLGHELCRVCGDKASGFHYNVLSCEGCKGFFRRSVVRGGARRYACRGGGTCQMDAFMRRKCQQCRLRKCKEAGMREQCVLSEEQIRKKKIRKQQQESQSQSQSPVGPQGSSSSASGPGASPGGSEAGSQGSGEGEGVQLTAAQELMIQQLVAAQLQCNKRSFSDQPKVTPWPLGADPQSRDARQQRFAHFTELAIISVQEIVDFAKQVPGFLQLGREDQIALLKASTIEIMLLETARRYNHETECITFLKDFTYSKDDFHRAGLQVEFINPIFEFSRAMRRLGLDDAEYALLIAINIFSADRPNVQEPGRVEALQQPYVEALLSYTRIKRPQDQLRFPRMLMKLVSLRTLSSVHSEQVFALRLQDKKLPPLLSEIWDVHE
Description: Activation of Gal4-fused human LXRbeta LBD transfected in HEK293T cells at 10 uM after 12 to 14 hrs by luciferase reporter gene assay. Format: cell-based. Put shortly: (§1)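 Gal4–human nuclear receptor LBD fusion (pFA-CMV-hNR-LBD) co-transfected with pFR-Luc and pRL-SV40 (Lipofectamine LTX) into HEK293T cells seeded the day before. 5 h post-transfection, compound added in Opti-MEM with 0.1% DMSO and incubated 12−14 h. Dual-Glo firefly/Renilla luciferase read. Activation expressed relative to reference agonist at 1 μM. Triplicates, ≥3 independent experiments.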
In general terms: Reporter assays use an easily measured gene product as a stand-in for the process of interest.

Assay [2] has as its target T2, Peroxisome proliferator-activated receptor alpha (Homo sapiens) (UniProt Q07869).
T2 sequence (whole entry): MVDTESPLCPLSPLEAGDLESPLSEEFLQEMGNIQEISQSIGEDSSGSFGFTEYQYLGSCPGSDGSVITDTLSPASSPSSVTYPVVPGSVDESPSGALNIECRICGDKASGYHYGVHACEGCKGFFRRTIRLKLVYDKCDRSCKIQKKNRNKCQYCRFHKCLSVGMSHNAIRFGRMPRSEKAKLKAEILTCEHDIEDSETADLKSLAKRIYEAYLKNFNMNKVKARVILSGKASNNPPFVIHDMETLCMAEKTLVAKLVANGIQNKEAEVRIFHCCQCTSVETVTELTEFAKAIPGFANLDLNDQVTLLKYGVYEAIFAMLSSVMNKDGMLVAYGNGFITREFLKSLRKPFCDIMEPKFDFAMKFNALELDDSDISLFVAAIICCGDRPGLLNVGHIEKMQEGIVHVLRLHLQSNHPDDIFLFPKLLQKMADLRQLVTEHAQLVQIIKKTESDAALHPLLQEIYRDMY
The experiment in a line: Activation of Gal4-fused human PPARalpha LBD transfected in HEK293T cells at 10 uM after 12 to 14 hrs by luciferase reporter gene assay. Format: cell-based. The method, boiled down:
as §1

The target of assay [3] is T3, Prostaglandin G/H synthase 2 (Homo sapiens, UniProt P35354).
T3 sequence (P35354 whole entry): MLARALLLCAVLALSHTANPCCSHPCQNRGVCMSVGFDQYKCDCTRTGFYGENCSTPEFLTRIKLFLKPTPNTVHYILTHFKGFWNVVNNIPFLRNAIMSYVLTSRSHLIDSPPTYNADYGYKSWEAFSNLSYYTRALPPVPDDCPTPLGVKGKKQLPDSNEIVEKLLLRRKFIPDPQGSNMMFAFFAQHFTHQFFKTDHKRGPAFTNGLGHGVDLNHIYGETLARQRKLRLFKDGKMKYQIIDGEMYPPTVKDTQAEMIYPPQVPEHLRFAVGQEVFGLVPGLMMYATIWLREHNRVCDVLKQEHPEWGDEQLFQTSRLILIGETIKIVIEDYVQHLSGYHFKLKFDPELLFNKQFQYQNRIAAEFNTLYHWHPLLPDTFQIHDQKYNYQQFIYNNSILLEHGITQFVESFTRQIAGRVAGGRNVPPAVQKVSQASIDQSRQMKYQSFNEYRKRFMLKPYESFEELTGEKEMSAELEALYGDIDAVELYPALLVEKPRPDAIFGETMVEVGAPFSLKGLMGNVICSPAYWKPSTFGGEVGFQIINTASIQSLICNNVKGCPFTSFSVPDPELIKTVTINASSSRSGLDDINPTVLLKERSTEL
The experiment in a line: Inhibition of COX2 in LPS-stimulated human monocytes assessed as reduction in PGE2 production by LC-tandem MIS analysis. Format: cell-based. The method, boiled down:
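Human monocytes resuspended in HBSS and pretreated with increasing compound concentrations before LPS challenge. PGE2 quantified by LC−MS/MS using PGE2-d4 isotope-dilution internal standard.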

Assay [4] deals with T4, Bifunctional epoxide hydrolase 2 (Rattus norvegicus, UniProt P80299).
T4 sequence (P80299 whole entry): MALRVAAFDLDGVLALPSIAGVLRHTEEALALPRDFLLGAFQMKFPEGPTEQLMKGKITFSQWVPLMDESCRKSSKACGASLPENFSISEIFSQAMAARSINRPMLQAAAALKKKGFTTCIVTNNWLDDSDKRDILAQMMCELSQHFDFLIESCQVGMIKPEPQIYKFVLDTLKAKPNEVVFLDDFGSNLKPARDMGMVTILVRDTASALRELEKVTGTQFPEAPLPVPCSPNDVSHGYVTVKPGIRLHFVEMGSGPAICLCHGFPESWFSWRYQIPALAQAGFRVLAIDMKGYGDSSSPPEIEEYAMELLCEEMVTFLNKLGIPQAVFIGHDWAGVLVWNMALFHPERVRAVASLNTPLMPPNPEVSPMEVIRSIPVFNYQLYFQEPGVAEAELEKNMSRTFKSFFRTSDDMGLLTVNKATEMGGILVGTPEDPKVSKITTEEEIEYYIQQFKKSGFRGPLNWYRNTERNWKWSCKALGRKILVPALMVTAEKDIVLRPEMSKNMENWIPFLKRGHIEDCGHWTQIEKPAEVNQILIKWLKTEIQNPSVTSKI
Description: Inhibition of hydrolase activity of full length rat soluble epoxide hydrolase pre-incubated for 30 mins before PHOME substrate addition by fluorescence based assay. The method, boiled down:
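Hydrolase assay with 0.1 μM full-length enzyme in Bis-Tris pH 7 containing 0.1 mg/mL BSA and 0.01% Triton X-100. […] Reaction started with PHOME (50 μM final). 6-Methoxynaphthaldehyde fluorescence (ex 330/em 465 nm) read every minute for 45 min. Triplicates.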

A word on the IC50: it is the concentration needed to halve the response being measured. For `O=C(O)CCCc1nc(-c2ccc(Cl)c(Cl)c2)c(-c2ccccc2)o1`, the outcome in assay [1] and in assay [2] was inactive. In addition, the IC50 in assay [3] is 420 nM; in assay [4] it was over 30000 nM.
Consider `O=C(O)CCc1nc(-c2ccccc2)c(-c2ccccc2)o1` [OXAPROZIN], for which the outcome in assay [1] and in assay [2] was inactive. Further, the results for the half-maximal inhibitory concentration (IC50) in assay [3] and in assay [4] were 110 nM and over 300000 nM, respectively.

Source of the values: ChEMBL document CHEMBL4414562, “Discovery of the First in Vivo Active Inhibitors of the Soluble Epoxide Hydrolase Phosphatase Domain” (J Med Chem, 2019).
